The source made the active and inactive calls. The calls are words filed in the database; no cut-off is given here.
Legend:
MDA-MB-231 [1] = test: Inhibition of cell migration in human MDA-MB-231 cells assessed as total number of cells at 10 uM after 24 hrs by transwell migration assay relative to control; values are per cent of control; details: MDA-MB-231, 24 h
MDA-MB-231 [2] = test: Cytotoxicity against human MDA-MB-231 cells assessed as colony formation at 10 uM after 2 weeks relative to control; type: cell-based; details: mda-mb-231, 336 h
Summary of the method: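 Clonogenic assay: MDA-MB-231 cells grown for 14 days in six-well plates with or without 10 μM compound. Colony formation expressed as % of DMSO vehicle control.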

HeLa [3] = test: Inhibition of cell migration in human HeLa cells assessed as total number of cells at 10 uM after 24 hrs by transwell migration assay relative to control; type: functional
MDA-MB-231 [4] = test: Inhibition of cell invasion in human MDA-MB-231 cells assessed as total number of cells at 10 uM after 24 hrs by matrigel invasion assay relative to control; type: functional; details: MDA-MB-231, 24 h
MDA-MB-231 [5] = test: Inhibition of cell migration in human MDA-MB-231 cells assessed as total number of cells after 24 hrs by transwell migration assay; type: functional, cell-based; details: for IC50: MDA-MB-231, 24 h
Summary of the method: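 Dose-response transwell migration in MDA-MB-231 cells: 2.5 × 10^4 cells in serum-free upper chamber, 5% FBS in the lower chamber.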

HeLa [6] = test: Cytotoxicity against human HeLa cells assessed as colony formation at 10 uM after 2 weeks relative to control; type: cell-based; details: 336 h
MDA-MB-231 [7] = test: Reduction of fascin localization in actin-rich membrane protrusion in human MDA-MB-231 cells at 10 uM by immuno fluorescence microscopic analysis; type: functional, cell-based
MDA-MB-231 [8] = test: Inhibition of serum-induced actin-rich membrane protrusion in human MDA-MB-231 cells assessed as reduction of f-actin intensity at 10 uM after overnight incubation by fluorescent microscopic analysis; type: functional
Summary of the method: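 MDA-MB-231 cells serum-starved with or without 10 μM compound, then serum-stimulated for 2 h to induce actin-rich membrane protrusions. F-actin was stained and imaged by fluorescence microscopy, and f-actin intensity was quantified against DMSO-treated cells.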

A549 = test: Inhibition of cell migration in human A549 cells assessed as total number of cells at 10 uM after 24 hrs by transwell migration assay relative to control; type: functional; details: A549, 24 h

Structure (SMILES) | level, % of control at 10 µM (MDA-MB-231 [1]) [%] | Activity (MDA-MB-231 [2]) [%] | also measured
Cc1ccc(-c2cs/c(=N/C(=O)c3cccs3)n2C)c(C)c1 | 37.1 | 102.3 | 
CCCCCCCCCCCC(=O)N(C)c1nc(-c2ccccc2)cs1 | 80 | 111.1 | 
COc1cc(OC)c(-c2csc(NC(=O)c3ccccc3)n2)c(OC)c1 | 59.2 | 108.8 | 
COc1ccc(C(=O)/N=c2/scc(-c3ccccc3)n2C)cc1OC | 35.9 | 40.9 | 
O=C(Nc1nc(-c2ccccc2)cs1)c1cccnc1 | 80.8 | 102.8 | 
Cc1ccc(-c2csc(N(C)C(=O)c3cccs3)n2)c(C)c1 | 72.2 | 97.7 | 
O=C(Nc1nc(-c2ccccc2)cs1)c1cccs1 | 34.5 | 85.9 | inhibition at 10 µM (HeLa [3]): 60%; inhibition at 10 µM (MDA-MB-231 [4]): 40%; IC50 (MDA-MB-231 [5]): 2490 nM
Nc1nc(-c2ccccc2)cs1 | 86 | 103.6 | 
Cn1c(-c2ccccc2)cs/c1=N/C(=O)c1ccc(Br)cc1 | 59.7 | 63.8 | 
COc1cc(C(=O)/N=c2/scc(-c3ccccc3)n2C)cc(OC)c1OC | 26.5 | 75.4 | 
O=C(Nc1nc(-c2ccccc2)cs1)C1CCCCC1 | 92.7 | 103.4 | 
O=C(Nc1nc(-c2ccccc2)cs1)c1ccccc1 | 31.3 | 105.2 | inhibition at 10 µM (HeLa [3]): 60%; inhibition at 10 µM (MDA-MB-231 [4]): 40%; IC50 (MDA-MB-231 [5]): 1290 nM
Cc1ccc(-c2csc(N)n2)c(C)c1 | 45.5 | 110.9 | 
Cc1ccc(-c2csc(NC(=O)c3cccs3)n2)c(C)c1 | 40.9 | 67.5 | 
COc1cc(OC)c(-c2cs/c(=N/C(=O)c3ccccc3)n2C)c(OC)c1 | 40.6 | 94 | 
CCN(C(=O)c1ccco1)c1nc(-c2ccccc2)cs1 | 54.5 | 96.5 | 
O=C(Nc1nc(-c2ccccc2)cs1)C1CCCC1 | 68.2 | 99.8 | 
Cn1c(-c2ccccc2)cs/c1=N/C(=O)c1ccccc1 | 13 | 25.2 | inhibition at 10 µM (HeLa [3]): 60%; inhibition at 10 µM (MDA-MB-231 [4]): 40%; IC50 (MDA-MB-231 [5]): 189 nM; Activity (HeLa [6]): Toxic
O=C(Nc1nc(-c2ccccc2)cs1)c1ccc(Cl)cc1 | 78 | 95 | 
Cn1c(-c2ccccc2)cs/c1=N/C(=O)c1ccc(Cl)cc1 | 28.1 | 98.2 | inhibition at 10 µM (HeLa [3]): 60%; inhibition at 10 µM (MDA-MB-231 [4]): 40%; IC50 (MDA-MB-231 [5]): 1120 nM

Structure (SMILES) | level, % of control at 10 µM (MDA-MB-231 [1]) [%] | Activity (MDA-MB-231 [2]) [%] | also measured
CCCCCC(=O)N(C)c1nc(-c2ccccc2)cs1 | 71.4 | 127.5 | 
CCCCCCCCCCCC(=O)Nc1nc(-c2ccccc2)cs1 | 28.3 | 71.5 | inhibition at 10 µM (HeLa [3]): 60%; inhibition at 10 µM (MDA-MB-231 [4]): 40%; IC50 (MDA-MB-231 [5]): 1010 nM; Activity (HeLa [6]): Non-toxic
COc1cc(OC)c(-c2csc(N(C)C(=O)c3ccccc3)n2)c(OC)c1 | 91.5 | 110.4 | 
Cc1ccc(-c2cs/c(=N/C(=O)c3ccccc3)n2C)c(C)c1 | 14.3 | 120.9 | Activity (MDA-MB-231 [7]): Active; inhibition at 10 µM (MDA-MB-231 [8]): 55%; inhibition at 10 µM (HeLa [3]): 80%; inhibition at 10 µM (MDA-MB-231 [4]): 60%; inhibition (MDA-MB-231 [5]): Dose-dependent effect; IC50 (MDA-MB-231 [5]): 176 nM; Activity (HeLa [6]): 85%; inhibition at 10 µM (A549): 80%
Cn1c(-c2ccccc2)cs/c1=N/C(=O)c1cccs1 | 43.3 | 85 | 
CN(C(=O)c1ccc(Br)cc1)c1nc(-c2ccccc2)cs1 | 78.2 | 107.7 | 
CCn1c(-c2ccccc2)cs/c1=N/C(=O)c1cccs1 | 32.1 | 97.7 | inhibition at 10 µM (HeLa [3]): 60%; inhibition at 10 µM (MDA-MB-231 [4]): 40%; IC50 (MDA-MB-231 [5]): 2080 nM; Activity (HeLa [6]): 45%
O=C(Nc1nc(-c2ccccc2)cs1)c1ccc(Br)cc1 | 103 | 98.6 | 
COc1ccc(C(=O)Nc2nc(-c3ccccc3)cs2)cc1OC | 18.6 | 57.3 | 
Cc1ccc(-c2csc(NC(=O)c3ccccc3)n2)c(C)c1 | 33.7 | 85 | inhibition at 10 µM (HeLa [3]): 60%; inhibition at 10 µM (MDA-MB-231 [4]): 40%; IC50 (MDA-MB-231 [5]): 839 nM
Cn1c(-c2ccccc2)cs/c1=N/C(=O)c1cccnc1 | 62 | 111.5 | 
COc1cc(C(=O)Nc2nc(-c3ccccc3)cs2)cc(OC)c1OC | 46.5 | 80.9 | 
Cn1c(-c2ccccc2)cs/c1=N/C(=O)c1ccco1 | 77.6 | 107.3 | 
CN(C(=O)C1CCCCC1)c1nc(-c2ccccc2)cs1 | 72.7 | 97.5 | 
CN(C(=O)c1ccccc1)c1nc(-c2ccccc2)cs1 | 39.2 | 123.4 | inhibition at 10 µM (HeLa [3]): 60%; inhibition at 10 µM (MDA-MB-231 [4]): 40%; IC50 (MDA-MB-231 [5]): 366 nM
O=C(Nc1nc(-c2ccccc2)cs1)c1ccco1 | 88 | 98.8 | 
COc1ccc(C(=O)N(C)c2nc(-c3ccccc3)cs2)cc1OC | 43.5 | 97.1 | 
O=C(Nc1nc(-c2ccccc2)cs1)c1ccncc1 | 32.3 | 95.5 | inhibition at 10 µM (HeLa [3]): 60%; inhibition at 10 µM (MDA-MB-231 [4]): 40%; IC50 (MDA-MB-231 [5]): 2870 nM
CN(C(=O)C1CCCC1)c1nc(-c2ccccc2)cs1 | 54.3 | 132.4 | 
CCCCCC(=O)Nc1nc(-c2ccccc2)cs1 | 75.2 | 90.7 | 
